Experimental data taken from publication PMC8237303 (Heliyon, 2021).

Key:
[1] = system: Bombesin receptor (Non-selective); test: [125I]-Bombesin binding assay; conditions: 0.1 mM l-menthol; Rat whole brain
[2] = biological target: Adenosine A2a receptor (Human) (Homo sapiens, UniProt P29274); test: [3H]-CGS21680 binding assay; conditions: 0.1 mM l-menthol; Human recombinant
[3] = biological target: Histamine H2 receptor (Human) (Homo sapiens, UniProt P25021); test: [3H]-Tiotidine binding assay; conditions: 0.1 mM l-menthol; Human recombinant
[4] = biological target: Dopamine transporter (Human) (Homo sapiens, UniProt Q01959); test: [3H]-WIN35,428 binding assay
Sequence of Dopamine transporter (Human) (Q01959 whole entry): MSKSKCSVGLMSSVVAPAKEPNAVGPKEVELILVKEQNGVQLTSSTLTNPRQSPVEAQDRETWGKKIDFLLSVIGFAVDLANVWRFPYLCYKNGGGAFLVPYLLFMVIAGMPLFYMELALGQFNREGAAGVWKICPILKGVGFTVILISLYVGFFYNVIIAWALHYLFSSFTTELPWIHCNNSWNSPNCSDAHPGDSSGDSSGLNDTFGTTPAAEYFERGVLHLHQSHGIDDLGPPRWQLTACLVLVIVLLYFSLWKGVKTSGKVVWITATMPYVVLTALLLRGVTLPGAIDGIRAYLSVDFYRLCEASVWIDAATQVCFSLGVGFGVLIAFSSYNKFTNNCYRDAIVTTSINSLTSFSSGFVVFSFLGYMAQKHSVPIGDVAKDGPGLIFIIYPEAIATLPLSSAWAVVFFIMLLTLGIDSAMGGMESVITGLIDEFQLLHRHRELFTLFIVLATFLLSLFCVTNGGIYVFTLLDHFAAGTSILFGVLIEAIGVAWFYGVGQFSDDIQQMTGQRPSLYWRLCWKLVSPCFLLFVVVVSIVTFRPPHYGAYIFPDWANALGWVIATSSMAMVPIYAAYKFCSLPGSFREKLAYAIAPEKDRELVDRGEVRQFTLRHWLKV

[5] = biological target: Vasopressin V2 receptor (Human) (Homo sapiens, UniProt P30518); test: [3H]-Vasopressin, 8-L-Arginine binding assay; conditions: 0.1 mM l-menthol; Human recombinant
[6] = system: GABA transporter; test: gamma-[3H]-Aminobutyric Acid; assay type: binding; conditions: 0.1 mM l-menthol; Rat cerebral cortex; in the presence of isoguvacine hydrochloride and S (−)-baclofen hydrochloride
[7] = biological target: Cannabinoid CB1 receptor (Human) (Homo sapiens, UniProt P21554); test: [3H]-CP-55,940 binding assay; conditions: 0.1 mM l-menthol; Human recombinant
[8] = biological target: Cannabinoid CB2 receptor (Human) (Homo sapiens, UniProt P34972); test: [3H]-CP-55,940 binding assay; conditions: 0.1 mM l-menthol; Human recombinant
Sequence of Cannabinoid CB2 receptor (Human) (P34972 whole entry): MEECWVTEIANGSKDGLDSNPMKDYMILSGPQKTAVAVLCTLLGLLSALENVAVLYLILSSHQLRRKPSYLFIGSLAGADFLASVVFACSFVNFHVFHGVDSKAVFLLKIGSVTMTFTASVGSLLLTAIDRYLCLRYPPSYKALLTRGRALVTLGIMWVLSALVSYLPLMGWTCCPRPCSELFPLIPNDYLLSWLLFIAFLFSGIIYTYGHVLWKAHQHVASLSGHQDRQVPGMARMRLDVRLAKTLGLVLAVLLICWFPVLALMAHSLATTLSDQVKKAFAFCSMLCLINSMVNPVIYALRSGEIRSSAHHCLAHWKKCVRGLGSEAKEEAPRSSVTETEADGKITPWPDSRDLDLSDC

[9] = biological target: Adenosine A3 receptor (Human) (Homo sapiens, UniProt P0DMS8); test: [125I]-AB-MECA binding assay; conditions: 0.1 mM l-menthol; Human recombinant
[10] = system: Monoamine transporter; test: [3H]-α-Dihydrotetrabenazine binding assay; conditions: 0.1 mM l-menthol; Rabbit platelet
[11] = system: Imidazoline receptor (Central); test: [3H]RX 781094; assay type: binding; conditions: 0.1 mM l-menthol; Rat cerebral cortex
[12] = biological target: Bradykinin B1 receptor (Human) (Homo sapiens, UniProt P46663); test: [3H]-Kallidin; assay type: binding; conditions: 0.1 mM l-menthol; Human recombinant
[13] = biological target: Melatonin MT1 receptor (Human) (Homo sapiens, UniProt P48039); test: [125I]-Melatonin binding assay; conditions: 0.1 mM l-menthol; Human recombinant
[14] = biological target: α1A-Adrenergic receptor (Rattus norvegicus, UniProt P43140); test: [3H]-Prazosin binding assay; conditions: 0.1 mM l-menthol; Rat submandibular gland
Sequence of α1A-Adrenergic receptor (P43140 whole entry): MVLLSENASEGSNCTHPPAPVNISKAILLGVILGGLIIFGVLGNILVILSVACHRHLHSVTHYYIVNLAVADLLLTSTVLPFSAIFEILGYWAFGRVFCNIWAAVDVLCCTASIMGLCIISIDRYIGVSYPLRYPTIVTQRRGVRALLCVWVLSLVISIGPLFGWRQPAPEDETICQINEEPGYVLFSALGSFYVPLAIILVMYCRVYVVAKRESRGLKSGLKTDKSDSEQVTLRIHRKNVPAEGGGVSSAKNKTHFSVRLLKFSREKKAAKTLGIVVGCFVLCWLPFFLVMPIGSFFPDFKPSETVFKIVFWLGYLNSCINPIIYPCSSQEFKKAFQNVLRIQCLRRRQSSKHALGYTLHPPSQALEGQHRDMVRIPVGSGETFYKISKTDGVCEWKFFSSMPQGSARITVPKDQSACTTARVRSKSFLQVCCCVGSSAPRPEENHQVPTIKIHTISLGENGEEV

[15] = biological target: Endothelin ETB receptor (Human) (Homo sapiens, UniProt P24530); test: [125I]-Endothelin-1; assay type: binding; conditions: 0.1 mM l-menthol; Human recombinant
[16] = biological target: α2B-Adrenergic receptor (Human) (Homo sapiens, UniProt P18089); assay type: binding
Sequence of α2B-Adrenergic receptor (Human) (P18089 whole entry): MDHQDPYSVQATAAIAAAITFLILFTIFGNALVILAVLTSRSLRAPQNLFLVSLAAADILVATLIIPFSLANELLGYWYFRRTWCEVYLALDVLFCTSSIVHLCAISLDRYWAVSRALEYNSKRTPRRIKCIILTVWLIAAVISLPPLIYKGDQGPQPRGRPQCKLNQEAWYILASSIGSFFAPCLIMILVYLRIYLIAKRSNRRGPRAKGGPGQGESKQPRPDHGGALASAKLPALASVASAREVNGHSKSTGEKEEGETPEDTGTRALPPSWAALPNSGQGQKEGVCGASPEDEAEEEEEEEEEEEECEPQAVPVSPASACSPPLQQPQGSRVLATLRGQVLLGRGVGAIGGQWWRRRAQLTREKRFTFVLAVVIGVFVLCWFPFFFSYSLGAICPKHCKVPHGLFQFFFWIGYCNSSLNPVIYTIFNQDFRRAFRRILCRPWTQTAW

[17] = biological target: VIP 1 receptor (Human) (Homo sapiens, UniProt P32241); test: [125I]-Vasoactive Intestinal Polypeptide binding assay; conditions: 0.1 mM l-menthol; Human receptor (Non-recombinant)
[18] = biological target: Adenosine A1 receptor (Human) (Homo sapiens, UniProt P30542); test: [3H]8-Cyclopentyl-1,3-dipropylxanthine; assay type: binding; conditions: 0.1 mM l-menthol; Human recombinant
Sequence of Adenosine A1 receptor (Human) (P30542 whole entry): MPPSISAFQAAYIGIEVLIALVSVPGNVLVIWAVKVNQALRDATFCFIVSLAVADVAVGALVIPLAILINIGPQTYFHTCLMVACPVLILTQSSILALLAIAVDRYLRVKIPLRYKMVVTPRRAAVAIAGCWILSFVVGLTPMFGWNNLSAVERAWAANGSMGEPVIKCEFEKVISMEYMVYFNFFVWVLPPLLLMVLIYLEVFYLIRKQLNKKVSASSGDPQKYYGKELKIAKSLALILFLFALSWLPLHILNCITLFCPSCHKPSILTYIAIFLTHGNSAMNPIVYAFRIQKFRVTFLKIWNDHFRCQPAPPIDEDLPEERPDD

[19] = system: GABA A receptor (Benzodiazepine site); test: [3H]-Flunitrazepam binding assay; conditions: 0.1 mM l-menthol; Rat whole brain
[20] = system: Glutamate receptor (NMDA phencycidine site); test: [3H]-; assay type: binding; conditions: 0.1 mM l-menthol; Rat cerebral cortex
[21] = biological target: GABA B receptor (Rattus norvegicus, UniProt Q9Z0U4); test: gamma-[3H]-Aminobutyric Acid; assay type: binding; conditions: 0.1 mM l-menthol; Rat cerebellum
[22] = biological target: Adenosine transporter (Human) (Homo sapiens, UniProt Q99808); test: [3H]-S-; assay type: binding; conditions: 0.1 mM l-menthol; Human receptor
Sequence of Adenosine transporter (Human) (Q99808 whole entry): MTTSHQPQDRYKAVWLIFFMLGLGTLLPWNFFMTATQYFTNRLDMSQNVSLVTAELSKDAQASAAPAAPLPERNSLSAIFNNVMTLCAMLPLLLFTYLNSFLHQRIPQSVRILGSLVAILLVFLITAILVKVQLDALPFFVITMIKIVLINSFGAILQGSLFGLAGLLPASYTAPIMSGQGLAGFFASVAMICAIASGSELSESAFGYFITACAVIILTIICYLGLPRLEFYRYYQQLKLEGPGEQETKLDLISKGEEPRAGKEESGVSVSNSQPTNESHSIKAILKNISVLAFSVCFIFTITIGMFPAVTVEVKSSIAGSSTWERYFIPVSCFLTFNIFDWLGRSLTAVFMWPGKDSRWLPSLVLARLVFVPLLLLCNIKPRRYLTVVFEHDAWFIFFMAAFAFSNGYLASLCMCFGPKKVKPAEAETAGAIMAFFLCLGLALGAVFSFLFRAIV

[23] = system: Glutamate receptor (Kainate); test: [3H]-Kainic Acid binding assay; conditions: 0.1 mM l-menthol; Rat whole brain
[24] = biological target: β1-Adrenergic receptor (Human) (Homo sapiens, UniProt P08588); test: [3H]-; assay type: binding; conditions: 0.1 mM l-menthol; Human recombinant
Sequence of β1-Adrenergic receptor (Human) (P08588 whole entry): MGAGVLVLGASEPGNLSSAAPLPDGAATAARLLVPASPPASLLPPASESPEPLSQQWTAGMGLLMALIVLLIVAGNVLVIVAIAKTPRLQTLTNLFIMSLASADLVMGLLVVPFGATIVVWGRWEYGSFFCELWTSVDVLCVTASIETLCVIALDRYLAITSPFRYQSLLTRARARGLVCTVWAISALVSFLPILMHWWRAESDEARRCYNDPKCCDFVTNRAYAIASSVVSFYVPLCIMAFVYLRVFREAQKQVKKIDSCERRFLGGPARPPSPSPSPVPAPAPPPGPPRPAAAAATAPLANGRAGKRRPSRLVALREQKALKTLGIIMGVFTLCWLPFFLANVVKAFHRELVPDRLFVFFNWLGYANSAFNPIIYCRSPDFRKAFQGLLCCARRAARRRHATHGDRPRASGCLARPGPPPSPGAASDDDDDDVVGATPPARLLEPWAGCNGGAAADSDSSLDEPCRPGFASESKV

[25] = biological target: CCK A receptor (Human) (Homo sapiens, UniProt P32238); test: [125I]-Cholecystokinin Octapeptide binding assay; conditions: 0.1 mM l-menthol; Human recombinant
[26] = biological target: Dopamine D2 receptor short isoform (Human) (Homo sapiens, UniProt P14416); test: [3H]-Spiperone binding assay; conditions: 0.1 mM l-menthol; Human recombinant
[27] = biological target: Dopamine D5 receptor (Human) (Homo sapiens, UniProt P21918); test: [3H]SCH 23390 binding assay; conditions: 0.1 mM l-menthol; Human recombinant
[28] = biological target: Endothelin ETA receptor (Human) (Homo sapiens, UniProt P25101); test: [125I]-Endothelin-1; assay type: binding; conditions: 0.1 mM l-menthol; Human recombinant
[29] = system: Glutamate receptor (NMDA agonist site); test: [3H]-CGP-39653 binding assay; conditions: 0.1 mM l-menthol; Rat cerebral cortex
[30] = biological target: Histamine H1 receptor (Human) (Homo sapiens, UniProt P35367); test: [3H]-Pyrilamine binding assay; conditions: 0.1 mM l-menthol; Human recombinant
[31] = biological target: Leukotriene D4 receptor (Cavia porcellus, UniProt Q2NNR5); test: [3H]-Leukotriene D4 binding assay; conditions: 0.1 mM l-menthol; Guinea pig lung
[32] = biological target: Muscarinic M5 receptor (Human) (Homo sapiens, UniProt P08912); test: [3H]-Scopolamine Methyl Chloride binding assay; conditions: 0.1 mM l-menthol; Human recombinant
Sequence of Muscarinic M5 receptor (Human) (P08912 whole entry): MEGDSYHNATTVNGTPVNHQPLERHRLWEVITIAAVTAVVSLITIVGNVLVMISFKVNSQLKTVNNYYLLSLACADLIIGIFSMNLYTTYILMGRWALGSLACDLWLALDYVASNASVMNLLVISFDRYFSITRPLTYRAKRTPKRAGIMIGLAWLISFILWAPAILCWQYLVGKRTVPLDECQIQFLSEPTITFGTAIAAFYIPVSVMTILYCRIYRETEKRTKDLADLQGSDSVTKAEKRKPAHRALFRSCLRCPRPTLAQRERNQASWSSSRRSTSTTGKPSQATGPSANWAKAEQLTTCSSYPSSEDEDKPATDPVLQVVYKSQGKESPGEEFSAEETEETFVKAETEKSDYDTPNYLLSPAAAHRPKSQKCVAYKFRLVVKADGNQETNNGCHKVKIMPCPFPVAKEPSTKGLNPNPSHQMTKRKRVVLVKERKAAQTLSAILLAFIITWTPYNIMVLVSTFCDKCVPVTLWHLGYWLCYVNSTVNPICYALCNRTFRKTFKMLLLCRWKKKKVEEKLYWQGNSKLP

[33] = biological target: Neuropeptide Y2 receptor (Human) (Homo sapiens, UniProt P49146); test: [125I]-Peptide YY; assay type: binding; conditions: 0.1 mM l-menthol; Human receptor (Non-recombinant)
[34] = biological target: Neurotensin NT1 receptor (Human) (Homo sapiens, UniProt P30989); test: [125I]-Neurotensin binding assay; conditions: 0.1 mM l-menthol; Human recombinant
Sequence of Neurotensin NT1 receptor (Human) (P30989 whole entry): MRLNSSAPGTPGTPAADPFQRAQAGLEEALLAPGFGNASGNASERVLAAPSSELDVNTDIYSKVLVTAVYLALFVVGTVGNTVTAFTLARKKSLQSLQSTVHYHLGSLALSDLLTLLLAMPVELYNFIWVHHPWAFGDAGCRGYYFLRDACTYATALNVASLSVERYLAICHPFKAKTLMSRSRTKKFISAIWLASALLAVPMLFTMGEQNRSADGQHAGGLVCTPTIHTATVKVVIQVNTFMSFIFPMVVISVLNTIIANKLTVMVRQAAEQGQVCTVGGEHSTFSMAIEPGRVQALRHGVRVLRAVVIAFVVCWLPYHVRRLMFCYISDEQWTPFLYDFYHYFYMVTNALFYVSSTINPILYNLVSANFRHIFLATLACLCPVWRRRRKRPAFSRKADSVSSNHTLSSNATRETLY

[35] = system: PAF receptor; test: 1-O-Hexadecyl-[3H]-Platelet Activating Factor; assay type: binding; conditions: 0.1 mM l-menthol; Rabbit platelet
[36] = biological target: Serotonin 5HT1A receptor (Human) (Homo sapiens, UniProt P08908); test: [3H]-8-Hydreoxy-DPAT binding assay; conditions: 0.1 mM l-menthol; Human recombinant
Sequence of Serotonin 5HT1A receptor (Human) (P08908 whole entry): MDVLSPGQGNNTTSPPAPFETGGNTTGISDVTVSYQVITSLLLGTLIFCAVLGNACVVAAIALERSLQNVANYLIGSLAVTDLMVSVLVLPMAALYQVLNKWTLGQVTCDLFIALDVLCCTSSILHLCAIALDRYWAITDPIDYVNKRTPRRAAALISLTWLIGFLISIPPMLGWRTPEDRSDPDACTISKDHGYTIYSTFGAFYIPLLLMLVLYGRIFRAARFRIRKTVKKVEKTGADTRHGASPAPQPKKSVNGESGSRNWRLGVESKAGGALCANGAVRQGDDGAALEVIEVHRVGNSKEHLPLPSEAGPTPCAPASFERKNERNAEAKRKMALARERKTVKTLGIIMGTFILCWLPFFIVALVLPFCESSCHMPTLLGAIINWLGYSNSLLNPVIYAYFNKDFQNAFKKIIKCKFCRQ

[37] = system: mouse ambulation; test: Measurement of mouse ambulatory activity; assay type: in vivo; conditions: mice
Summary of the method: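 Ambulometer (SAM-10) recording; 30-min adaptation, then s.c. saline or 100, 200, 400 or 800 mg/kg test compound; n = 19–20 mice per group. Each mouse's activity normalized to its total adaptation-period activity, binned per 10 min (median, quartiles); total normalized activity over 60 min post-dose compared by Kruskal-Wallis then Wilcoxon versus vehicle, P < 0.05.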

[38] = system: 88 different ligands for specific biomolecules; test: Binding assay, 88 different ligands; conditions: 0.1 mM l-menthol

Sequence of Adenosine A2a receptor (Human) (P29274 whole entry): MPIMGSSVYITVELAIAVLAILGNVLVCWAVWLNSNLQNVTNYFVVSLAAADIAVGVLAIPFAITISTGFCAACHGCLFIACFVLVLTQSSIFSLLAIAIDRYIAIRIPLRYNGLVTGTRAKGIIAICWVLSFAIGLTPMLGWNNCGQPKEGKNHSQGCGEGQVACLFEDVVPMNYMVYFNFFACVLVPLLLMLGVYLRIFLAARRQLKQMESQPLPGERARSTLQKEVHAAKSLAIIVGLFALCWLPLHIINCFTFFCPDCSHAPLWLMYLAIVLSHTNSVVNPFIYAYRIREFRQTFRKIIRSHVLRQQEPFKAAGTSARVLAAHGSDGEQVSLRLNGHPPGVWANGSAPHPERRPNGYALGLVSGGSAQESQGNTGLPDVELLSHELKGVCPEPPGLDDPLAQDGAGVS

SMILES: CC(C)[C@@H]1CC[C@@H](C)C[C@H]1O [l-menthol]
- Inhibition by l-Menthol (%) [1]: 21.87%
- Inhibition by l-Menthol (%) [2]: 21.62%
- Inhibition by l-Menthol (%) [3]: 21.17%
- Concentration dependence of inhibition of the [3H]-WIN35,428 binding [4]: concentration-dependent
- Inhibition by l-Menthol (%) ([4]; 0.1 mM l-menthol, Human recombinant): 20.67%
- IC50 ([4]; read-out: IC50 for inhibition of the [3H]-WIN35,428 binding, human recombinant dopamine transporter, 7 concentrations, duplicate): 719 µM
- Ki ([4]; read-out: Ki (mol/L), inhibition of the binding of [3H]-WIN35,428, Dopamine transporter (Human), Ki=IC50/(1+[L/Kd])): 0.000615 mol/L
- Inhibition by l-Menthol (%) [5]: 13.53%
- Inhibition by l-Menthol (%) [6]: 10.09%
- Inhibition by l-Menthol (%) [7]: 9.12%
- Inhibition by l-Menthol (%) [8]: 8.57%
- Inhibition by l-Menthol (%) [9]: 8.22%
- Inhibition by l-Menthol (%) [10]: 7.73%
- Inhibition by l-Menthol (%) [11]: 6.53%
- Inhibition by l-Menthol (%) [12]: 6.03%
- Inhibition by l-Menthol (%) [13]: 5.74%
- Inhibition by l-Menthol (%) [14]: 5.13%
- Inhibition by l-Menthol (%) [15]: 3.39%
- Inhibition by l-Menthol (%) [16]: 2.87%
- Inhibition by l-Menthol (%) [17]: 2.48%
- Inhibition by l-Menthol (%) [18]: 1.83%
- Inhibition by l-Menthol (%) [19]: 1.37%
- Inhibition by l-Menthol (%) [20]: 1.27%
- Inhibition by l-Menthol (%) [21]: 1.1%
- Inhibition by l-Menthol (%) [22]: 0.68%
- Inhibition by l-Menthol (%) [23]: 0.14%
- Inhibition by l-Menthol (%) [24]: 0%
- Inhibition by l-Menthol (%) [25]: 0%
- Inhibition by l-Menthol (%) [26]: 0%
- Inhibition by l-Menthol (%) [27]: 0%
- Inhibition by l-Menthol (%) [28]: 0%
- Inhibition by l-Menthol (%) [29]: 0%
- Inhibition by l-Menthol (%) [30]: 0%
- Inhibition by l-Menthol (%) [31]: 0%
- Inhibition by l-Menthol (%) [32]: 0%
- Inhibition by l-Menthol (%) [33]: 0%
- Inhibition by l-Menthol (%) [34]: 0%
- Inhibition by l-Menthol (%) [35]: 0%
- Inhibition by l-Menthol (%) [36]: 0%
- Dose dependence of the ambulation-promoting effect ([37]; 100-800 mg/kg s.c., Kruskal-Wallis test P < 0.0001): dose dependent
- Time of maximum ambulatory activity after administration ([37]; subcutaneous 100-800 mg/kg): 5 min
- Inhibition of the binding of 32 isotope-labeled ligands (Table 3 (b)) [38]: did not measurably inhibit
- Inhibition rates, 9 isotope-labeled ligands (Table 3 (a)) [38]: < 1%
